Compound activity: PubChem, several laboratories
sdo1 growth: restores growth of sdo1-depleted yeast | S. cerevisiae sdo1-depleted JHY4D growth rescue, OD600 30 h; active compounds read high; pdr5 snq2 efflux-pump mutant strain | z-score at 10 µM | hit rate 0.21% among 140,000 | AID 817;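 active = z-score above 3 at both the 24 hr and the 30 hr optical density reads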
Rad51 HR inh: blocks human Rad51 in homologous recombination. hRad51 DNA strand exchange, fluorescence dequenching. inhibition, % at 10 µM. hit rate 0.085% among 200,000. AID 1385;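 active = inhibition above 40% at the single screening dose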
Target sequence (Q06609 whole entry, looked up): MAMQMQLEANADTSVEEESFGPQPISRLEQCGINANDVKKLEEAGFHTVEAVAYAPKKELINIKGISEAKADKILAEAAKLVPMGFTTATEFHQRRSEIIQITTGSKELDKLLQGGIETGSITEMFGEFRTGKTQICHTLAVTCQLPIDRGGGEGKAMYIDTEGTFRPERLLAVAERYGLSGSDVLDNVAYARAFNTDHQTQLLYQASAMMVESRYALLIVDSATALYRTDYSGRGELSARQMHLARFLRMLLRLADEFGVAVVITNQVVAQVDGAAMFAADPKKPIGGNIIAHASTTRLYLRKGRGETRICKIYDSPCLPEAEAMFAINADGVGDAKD
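material = hRad51 filaments on single-stranded DNA | reagent = Donor/quencher-labelled 47-bp dsDNA substrate | compound = 10 µM final, single point | schedule = strand-exchange reaction 15 min at room temperature | measured by = fluorescein emission 520 nm, excitation 485 nm | read-out basis = % inhibition versus plate control and blank means | benchmarks = plate controls and plate blanks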
TNF death inh: TNF-alpha cell death inhibition in Jurkat FADD-/- cells; Jurkat FADD-/- TNF necroptosis rescue, ATP luminescence, 24 h; 0 = TNF only, 100 = no-TNF cells; activation (protection from cell death), % at 10 µM; hit rate 0.068% among 220,000;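 active = activation, meaning protection from cell death, of at least 50% relative to plate controls; inactive = activation below 50%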;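 note: necroptosis triggered by 40 ng/mL TNF-alpha added together with compound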
L929 necroptosis: L929 zVAD cell death inhibition; L929 zVAD necroptosis rescue, ATP luminescence, 24 h; with zVAD 60 µM; viability rescue, % at 10 µM; hit rate 0.38% among 220,000; AID 1377;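 active = activation, scaled between plate controls, above about 75%, limit read from the data; inactive = activation under that limit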
zVAD necrop conf: confirmed blocker of zVAD induced death in L929 cells; hit rate 16% among 760; L929 zVAD-induced necroptosis rescue, ATP luminescence, 24 h; shares compounds with L929 necroptosis; activation (protection from necroptosis), % at 10 µM;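 active = mean protection from necroptosis of at least 50% over duplicate tests; inactive = mean protection below 50%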
A number is an active result. Rows were chosen to be rich in hits. Some 0.64% of all compounds tested hit in one or more screens of this group.

Screening CN1CCN(CCNC(=O)c2cc3c(=O)n(C)c4ccccc4c3n2C)CC1 returned sdo1 growth inactive, Rad51 HR inh inactive, TNF death inh inactive, L929 necroptosis 78.0 and zVAD necrop conf inactive.
Screening Cc1nc(Oc2ccc(S(=O)(=O)N3CCOCC3)cc2Cl)c2c3c(sc2n1)CCCC3 returned sdo1 growth inactive, Rad51 HR inh inactive, TNF death inh inactive and L929 necroptosis inactive.
For O=C(COC(=O)c1ccc(-c2nnc(-c3ccccc3)o2)cc1)c1ccccc1 the results were sdo1 growth inactive, Rad51 HR inh inactive, TNF death inh inactive, L929 necroptosis 78 and zVAD necrop conf inactive.
For C=CCc1cccc2cc(C(=O)Nc3ccccc3C(=O)O)c(=O)oc12 the results were TNF death inh inactive and L929 necroptosis inactive.
For Cn1c(C(=O)NCCCN2CCCCCC2)cc2c(=O)n(C)c3ccccc3c21 the results were sdo1 growth inactive, Rad51 HR inh inactive, TNF death inh inactive, L929 necroptosis 83.1 and zVAD necrop conf inactive.
For COc1cc(NC(=O)c2cccs2)ccc1NC(=O)c1cc2ccccc2o1 the results were Rad51 HR inh inactive, TNF death inh inactive, L929 necroptosis 78 and zVAD necrop conf inactive.
Screening N#C[C@H]1[C@H](c2ccccc2)[C@](C#N)(C(=O)c2ccccc2)[C@@H]2C=Cc3ccccc3N21 returned sdo1 growth inactive, TNF death inh inactive and L929 necroptosis inactive.
`Cc1ccc(C)c(SCC(=O)OC/C(O)=C(\C#N)c2nc3ccccc3[nH]2)c1` gave Rad51 HR inh inactive, TNF death inh inactive, L929 necroptosis 78.4 and zVAD necrop conf inactive.
`O=P(c1ccccc1)(c1ccccc1)C(c1ccco1)N1CCOCC1` (stereo not drawn) gave sdo1 growth inactive, Rad51 HR inh inactive, TNF death inh inactive and L929 necroptosis inactive.
Screening Cc1ccc(NC(=O)COC(=O)c2ccc3c(c2)NC(=O)C2CCCN32)cc1C (stereo not drawn) returned sdo1 growth inactive, Rad51 HR inh inactive, TNF death inh inactive, L929 necroptosis 90 and zVAD necrop conf 61.
`Nc1[nH]nc2ncc3cc4ccccc4nc3c12` gave Rad51 HR inh inactive, TNF death inh inactive, L929 necroptosis 82 and zVAD necrop conf inactive.
Cc1ccc(Nc2nnc(-c3ccc(N4CCOCC4)c([N+](=O)[O-])c3)c3ccccc23)cc1 was read as sdo1 growth inactive, Rad51 HR inh inactive, TNF death inh inactive and L929 necroptosis inactive.
Screening COCCNC(=O)CSc1nnc(CCCN2C(=O)c3cccc4cccc(c34)C2=O)n1-c1ccccc1 returned sdo1 growth inactive, Rad51 HR inh inactive, TNF death inh inactive and L929 necroptosis inactive.
COc1cccc(/C=N/NC(=S)Nc2cccc(C(=O)O)c2)c1O was read as Rad51 HR inh inactive, TNF death inh inactive and L929 necroptosis inactive.
O=C(NCCCN1CCCCC1)c1ccc2c(=O)n(CCc3ccccc3)c(=O)[nH]c2c1 was read as sdo1 growth inactive, TNF death inh inactive, L929 necroptosis 80 and zVAD necrop conf inactive.
Nc1ncc(Br)cc1S(=O)(=O)NCCC(=O)N1CCN(c2ncccn2)CC1 was read as sdo1 growth inactive, Rad51 HR inh inactive, TNF death inh inactive, L929 necroptosis 92 and zVAD necrop conf inactive.
Screening Cc1ccc(NC(=O)c2cc3ccccc3o2)cc1S(=O)(=O)N(C)C returned sdo1 growth inactive, Rad51 HR inh inactive, TNF death inh inactive and L929 necroptosis inactive.
COc1ccccc1S(=O)(=O)Cc1ccc(C(=O)N2CCN(c3ccccc3)CC2)o1 was read as sdo1 growth inactive, Rad51 HR inh inactive, TNF death inh inactive and L929 necroptosis inactive.
For O=C(OCn1ncc(Cl)c(Cl)c1=O)c1ccc(F)cc1 the results were sdo1 growth inactive, Rad51 HR inh inactive, TNF death inh inactive, L929 necroptosis 78.1 and zVAD necrop conf 53.1.
Screening O=C(CSc1nnc2n1CCCN2C(=S)Nc1ccc(Cl)cc1)c1ccccc1 returned sdo1 growth inactive, Rad51 HR inh inactive, TNF death inh 96, L929 necroptosis 93 and zVAD necrop conf inactive.
Screening C(=N\Nc1nc2ccccc2s1)/c1cccs1 returned sdo1 growth inactive, Rad51 HR inh inactive, TNF death inh inactive, L929 necroptosis 82 and zVAD necrop conf inactive.
`COc1ccc(C(=O)C2CCCN(Cc3c(C)[nH]c4ccccc34)C2)c(OC)c1` (stereo not drawn) gave Rad51 HR inh inactive, TNF death inh inactive and L929 necroptosis inactive.
COc1ccc(-n2cnnc2SCC(=O)Nc2cc(C(C)(C)C)nn2-c2ccccc2)cc1 was read as sdo1 growth inactive, Rad51 HR inh inactive, TNF death inh inactive, L929 necroptosis 85 and zVAD necrop conf 81.
